Source: PubChem BioAssay (Sanford-Burnham Center for Chemical Genomics)
Shown are actives, neighbours in structure and some others; about 1.8% of the full set was active somewhere.
LMPTP block – blocks human LMPTP phosphatase; recombinant LMPTP-A, OMFP fluorogenic substrate, fluorescence intensity; inhibition, % at 20 µM; 360,000 compounds, 0.22% hits; P24666;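 active = compounds that cut the enzyme signal by at least half of the control window in the single-dose screen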
Target sequence (P24666 whole entry, looked up): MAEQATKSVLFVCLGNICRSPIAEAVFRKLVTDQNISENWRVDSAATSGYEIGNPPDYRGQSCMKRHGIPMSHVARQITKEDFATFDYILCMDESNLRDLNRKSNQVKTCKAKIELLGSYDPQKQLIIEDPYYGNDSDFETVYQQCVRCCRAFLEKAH
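Assay system: LMPTP-A phosphatase enzyme | Input: 0.625 nM enzyme | Also added: Fluorogenic phosphatase substrate OMFP at 400 µM final | Compound dosing: One test concentration per compound, 20 µM, with 3% DMSO overall | Schedule: 50 min enzyme reaction at room temperature, protected from light | Signal: Fluorescence intensity | Benchmarks: no-enzyme and uninhibited controls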
HKDC1 inh – inhibitors of human hexokinase HKDC1; AID 493160; recombinant HKDC1, G6PDH/diaphorase resazurin coupled fluorescence; 340,000 compounds, 0.16% hits; inhibition, % at 20 µM;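 active = inhibition above about 35% when tested at 20 µM, limit read from the data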
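Material – in-house recombinant HK5 (HKDC1) enzyme · Quantity – HKDC1 at 5 µg/mL · Buffer or medium – pH 8.0 Tris buffer with 10 mM MgCl2 · Reagent – glucose with 1 mM ATP · Dosing – single 20 µM dose · Times – reaction time 90 min, room temperature, protected from light · Technique – resorufin fluorescence at 613 nm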
DNMT1 inh – inhibitors of human DNMT1; P26358; DNMT1 molecular beacon, Hinp1I cleavage, fluorescence; inhibition (reported as % activation of signal), % at 10 µM; 360,000 compounds, 0.83% hits; AID 588458; in the data active = inhibition above about 50%
Scp-1 inhibitor – inhibitors of human Scp-1 phosphatase; Recombinant Scp1, phosphopeptide, malachite green phosphate absorbance; inhibition, % at 20 µM; Q9GZU7; 340,000 compounds, 0.88% hits; AID 493091;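 active = inhibition above about 50% at 20 µM, limit read from the data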
Target sequence (Q9GZU7 76-261 limits assumed): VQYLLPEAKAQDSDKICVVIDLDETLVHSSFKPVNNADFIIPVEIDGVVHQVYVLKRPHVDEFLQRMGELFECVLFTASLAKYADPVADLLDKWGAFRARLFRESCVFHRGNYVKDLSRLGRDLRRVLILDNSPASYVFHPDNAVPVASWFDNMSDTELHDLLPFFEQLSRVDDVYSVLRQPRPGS
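Test system: SCP-1 catalytic domain; Buffer or medium: Acidic Tris acetate buffer with magnesium and detergent; Also added: Phosphorylated 17-residue peptide substrate; Compound: single 20 µM dose, 1% DMSO; Schedule: enzyme reaction 45 min at room temperature, colour 5 min, stabilisation 30 min; Signal: Phosphate-binding colour reagent, absorbance read at 630 nm.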
STEP inh – inhibitors of human striatal-enriched phosphatase STEP | recombinant STEP, OMFP fluorogenic substrate, fluorescence | inhibition, % at 20 µM | 360,000 compounds, 0.25% hits | AID 588621;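 active = inhibition at 20 µM, scaled per plate between control wells, above about 37%, limit read from the data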
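Assay system: isolated STEP enzyme / Timing: 20 min at room temperature, dark / Doses: 20 µM, 1% DMSO / Technique: fluorescence intensity, excitation 480 nm, emission 540 nm / Reagent: fluorogenic phosphatase substrate OMFP at 25 µM final / Measure: percent inhibition scaled to no-enzyme and uninhibited-enzyme controls, plate-pattern corrected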
SUMO1-SIM PPI – alters human SUMO1 binding to SIM partners; P63165; SUMO1 binding to a labelled peptide, TR-FRET, 1 h; inhibition, % at 20 µM; 360,000 compounds, 0.33% hits; in the data active = inhibition above about 37%
Target sequence (P63165 whole entry, looked up): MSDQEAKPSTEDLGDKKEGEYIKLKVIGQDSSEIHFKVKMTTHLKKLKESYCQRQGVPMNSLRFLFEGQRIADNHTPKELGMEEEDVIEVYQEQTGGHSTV
Scp-1 conf – Scp-1 (human) inhibition, single-dose confirmed; shares compounds with Scp-1 inhibitor; inhibition, % at 20 µM; recombinant SCP-1 catalytic domain, phosphate release, malachite green absorbance; 2,500 compounds, 61% hits; AID 540281
MG interference – interferes with malachite green readout, flagging false Scp-1 hits; Colorimetric interference counterscreen, malachite green absorbance 630 nm; shares compounds with Scp-1 inhibitor; apparent inhibition (interference), % at 20 µM; 2,500 tested, under 10 active; AID 540313;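 also: compounds added after enzyme reaction finished so only phosphate colour detection is probed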
Scp-1 Tm shift – Scp-1 (human) binding by thermal shift; AID 540329; 1,500 compounds, 25% hits; Recombinant SCP1, Sypro Orange thermal shift Tm; shares compounds with Scp-1 inhibitor; thermal shift relative to vanadate control, % at 40 µM;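 active = substances whose mean melting-temperature shift, as a percentage of the reference inhibitor's shift, reaches about 5.3%, limit read from the data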
A number is an active result; 0 = inactive; - = no result shown.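 The calls were made as follows, unless noted: active = inhibition of at least 30% at 20 µM; inactive = the rest.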

SMILES	LMPTP block	HKDC1 inh	DNMT1 inh	Scp-1 inhibitor	STEP inh	SUMO1-SIM PPI	Scp-1 conf	MG interference	Scp-1 Tm shift
COc1ccc(/C=C2\SC(=N)N(c3nccs3)C2=O)cc1OC	0	0	0	0	0	0	-	-	-
Cc1ccc(-n2nnnc2SCC(=O)Nc2ccc3c(c2)OCCO3)cc1C	0	0	0	0	0	0	-	-	-
O=C(CCN1C(=O)C2C3C=CC(C3)C2C1=O)NCc1cccnc1 (stereo not drawn)	0	0	0	60.5	0	0	0	0	-
CCNc1c2c3c(cccc3n(C)c1=O)C(=O)c1ccccc1-2	-	0	-	0	-	-	-	-	-
Cc1ccc(NC(=O)C2CCCN2S(=O)(=O)c2ccc3c(c2)n(C)c(=O)c(=O)n3C)c(C)c1 (stereo not drawn)	0	0	0	0	0	0	0	0	-
O=C1SC(SCc2ccccc2)=N/C1=C\c1ccc(C(=O)O)cc1	0	0	0	0	0	0	-	-	-
NS(=O)(=O)c1cccc(NC(=O)c2ccc3nc[nH]c3c2)c1	0	0	0	70.0	0	0	66.9	0	0
Oc1ccc(NCc2ccc(OCc3ccccc3)cc2)cc1	0	0	0	0	0	0	-	-	-
COc1ccc(/C=C2\SC(=S)N(c3cccnc3)C2=O)cc1	0	0	0	0	0	0	-	-	-
CC(=O)OCC[n+]1c(C)n(-c2ccccc2)c2ccc(Cl)cc21	0	0	0	90	0	0	0	0	-
CC1=C(C#N)C(Nc2cc(C)ccn2)(C(F)(F)F)C(=O)N1 (stereo not drawn)	0	0	0	0	0	0	-	-	-
Cc1ccc(Cl)cc1N1CCN(c2cccc[n+]2C)CC1	0	0	0	98.9	0	0	0	0	-
Cc1cc(C)c(NC(=O)CN(C)S(=O)(=O)c2ccc3c(c2)n(C)c(=O)c(=O)n3C)c(C)c1	0	0	0	0	0	0	0	0	-
CC1CCc2c(sc(NC(=O)c3ccc(Cn4cc([N+](=O)[O-])cn4)o3)c2C#N)C1 (stereo not drawn)	0	0	0	71	0	0	61	0	6.4
CCSc1ccc(C(=O)NCC(=O)O)cc1	0	0	0	0	0	0	-	-	-
O=C(Cn1cnc2sc(-c3ccccc3)cc2c1=O)NCc1ccccc1	0	0	0	83.5	0	0	62.3	0	0
COc1ccc(-c2c(-c3ccccc3OC)sc3ccccc23)cc1C=O	0	0	0	50.1	0	0	0	0	-
O=c1c2cc(-c3ccccc3)sc2nc2n1N=C(c1ccccc1)CS2	0	0	0	107.5	0	0	58.5	0	0
O=C(NCCCO)c1cc([N+](=O)[O-])cc2c1C=Cc1ccccc1O2	0	0	0	98	0	0	0	0	-
O=S1(=O)CC(N2CCN(CC3CC3)CC2)CN1Cc1cn(Cc2ccccc2C(F)(F)F)nn1 (stereo not drawn)	0	-	0	-	0	0	-	-	-
Cc1ccc(OCC(=O)N2CC(C)CC(C)C2)c([N+](=O)[O-])n1 (stereo not drawn)	0	0	0	0	0	0	-	-	-
CC(=O)C1=C(O)C(=CC=Cc2ccccc2)OC1=O	0	-	0	-	0	0	-	-	-
COc1ccc2[nH]cc(/C=C/c3cc[n+](C)cc3)c2c1	0	0	0	58.2	0	0	0	0	-
CC1CCC(C(C)C)C(OCC[N+](C)(C)C)C1 (stereo not drawn)	0	0	0	58.3	0	0	0	0	-
